Paper PMC7217742 (Addiction biology, 2019)

What was measured:
male Sprague-Dawley rats [1] = test: Telemetric assessment of body temperature; assay type: in vivo, rat; details: s.c., telemetry, data not shown
Outline: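 In telemetry-implanted rats adapted to the chambers and to s.c. injection, body temperature was sampled for 10 s each minute for 3 h and averaged across the session. Doses were 0.3–3.0 mg/kg or 3.0–30 mg/kg s.c., in non-systematic order, at most twice weekly. One-way ANOVA with Dunnett's test compared each dose with control.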

male Sprague-Dawley rats [2] = test: Locomotor activity; assay type: in vivo, rat; details: i.v., lowest dose with increase, during microdialysis
Outline: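 Ambulation and stereotypy were counted by photobeam breaks in the same rats during nucleus accumbens microdialysis. The rats received two sequential i.v. injections 60 min apart, the second threefold higher (0.1/0.3 or 1.0/3.0 mg/kg), or saline (1 ml/kg), and were monitored through the 120-min post-injection period.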

DAT [3] = target: DAT (Rattus norvegicus, UniProt P23977); test: Inhibition of [3H]dopamine uptake in rat brain synaptosomes; assay type: biochemical
Sequence of DAT (Rattus norvegicus, UniProt P23977) (P23977 whole entry): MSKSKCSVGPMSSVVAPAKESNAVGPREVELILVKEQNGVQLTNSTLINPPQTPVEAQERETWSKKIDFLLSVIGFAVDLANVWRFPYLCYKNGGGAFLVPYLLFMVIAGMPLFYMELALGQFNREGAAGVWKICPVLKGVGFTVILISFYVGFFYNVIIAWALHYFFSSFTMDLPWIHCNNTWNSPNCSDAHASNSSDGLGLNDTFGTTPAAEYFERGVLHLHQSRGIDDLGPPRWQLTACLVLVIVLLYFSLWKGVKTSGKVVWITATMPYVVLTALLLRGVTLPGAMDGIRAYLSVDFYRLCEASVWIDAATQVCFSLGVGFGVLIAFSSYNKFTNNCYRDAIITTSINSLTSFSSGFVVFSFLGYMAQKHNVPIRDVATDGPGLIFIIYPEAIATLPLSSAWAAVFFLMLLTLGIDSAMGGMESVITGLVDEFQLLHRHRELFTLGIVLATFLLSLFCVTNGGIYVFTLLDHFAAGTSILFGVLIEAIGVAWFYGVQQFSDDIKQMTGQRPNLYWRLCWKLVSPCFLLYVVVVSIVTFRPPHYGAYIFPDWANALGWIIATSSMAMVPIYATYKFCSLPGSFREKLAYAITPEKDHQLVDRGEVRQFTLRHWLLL

[4] = tested on: extracellular dopamine in the nucleus accumbens; test: In vivo microdialysis, dopamine; set-up: species or system rat; details: for dose producing a significant increase in extracellular dopamine: i.v., nucleus accumbens microdialysis, vs saline
Outline: (§1)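 Male Sprague-Dawley rats (300–400 g) were anesthetized with ketamine/xylazine (75/5 mg/kg i.p.) and fitted with a jugular catheter and a guide cannula aimed at the nucleus accumbens. After three stable baseline samples, they received two i.v. doses 60 min apart, the second threefold higher (0.1 then 0.3, or 1.0 then 3.0 mg/kg); controls received saline (1 ml/kg). Dialysate was collected every 20 min for 120 min. Probe placement was verified histologically. Data were expressed as % baseline and analysed by two-way ANOVA with Bonferroni tests.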

male Sprague-Dawley rats [5] = test: Telemetric assessment of blood pressure; assay type: in vivo, rat; details: s.c.; for ED50 blood pressure: mean over 3-h session, halfway point 109.5 mm Hg, 95% CI given in text
male Sprague-Dawley rats [6] = test: Intravenous self-administration; assay type: in vivo, rat; details: for acquisition of self-administration (rats showing clear evidence): FR1, 10 days, 2-h sessions; for i.v. dose supporting peak responding: dose-effect testing after training on the same enantiomer, discussion; for dose of peak (highest) responding in dose-effect testing: i.v., after acquisition, results section; for active nose-poke responding over 10 days of extinction: saline substituted for drug
Outline: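 Rats on a reverse light cycle were catheterized in the jugular vein under ketamine/xylazine (80/9.6 mg/kg i.p.) and recovered for at least 7 days. Active nose-pokes (side counterbalanced) were reinforced on FR1 with an i.v. infusion, each followed by a 20-s timeout, in 2-h sessions. Acquisition ran at least 10 days at 0.03 or 0.3 mg/kg/inj. Three further doses were then given in non-systematic order, 3 days each, averaging days 2–3. Saline substitution for 10 days followed. Analysis used a linear mixed-effects model.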

NET [7] = target: NET (Rattus norvegicus, UniProt Q63380); test: Inhibition of [3H]norepinephrine uptake in rat brain synaptosomes; assay type: biochemical
Sequence of NET (Rattus norvegicus, UniProt Q63380) (Q63380 1-617): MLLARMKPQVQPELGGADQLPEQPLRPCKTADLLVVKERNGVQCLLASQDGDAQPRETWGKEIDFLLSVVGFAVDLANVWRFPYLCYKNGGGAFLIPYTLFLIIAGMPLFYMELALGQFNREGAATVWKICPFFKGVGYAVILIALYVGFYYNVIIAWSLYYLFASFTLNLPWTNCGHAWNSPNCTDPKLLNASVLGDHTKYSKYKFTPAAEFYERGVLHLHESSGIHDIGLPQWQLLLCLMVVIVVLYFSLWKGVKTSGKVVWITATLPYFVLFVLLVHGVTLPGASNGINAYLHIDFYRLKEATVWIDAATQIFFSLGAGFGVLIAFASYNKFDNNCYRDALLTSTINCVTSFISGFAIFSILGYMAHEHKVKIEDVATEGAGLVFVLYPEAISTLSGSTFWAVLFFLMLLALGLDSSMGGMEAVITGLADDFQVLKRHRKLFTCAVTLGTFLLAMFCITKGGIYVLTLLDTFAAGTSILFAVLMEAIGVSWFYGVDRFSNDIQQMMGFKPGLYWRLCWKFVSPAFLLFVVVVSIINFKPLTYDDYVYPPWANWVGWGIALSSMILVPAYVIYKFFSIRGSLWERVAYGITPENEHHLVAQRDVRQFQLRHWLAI

NET [8] = details: range given for DAT and NET together; cited from earlier work
[9] = tested on: mice trained to discriminate cocaine from saline; details: cited from earlier work
rats = details: progressive ratio schedule, rats trained with racemic MDPV; cited from earlier work
DAT [10] = details: range given for DAT and NET together; cited from earlier work
[11] = tested on: extracellular 5-HT in the nucleus accumbens; test: In vivo microdialysis, 5-HT; set-up: species or system rat; details: i.v.
Outline: as §1

[12] = uptake inhibition, rat brain synaptosomes

| SMILES | dose with significant increase in body temperature (male Sprague-Dawley rats [1]) | dose increasing overall activity and stereotypy (male Sprague-Dawley rats [2]) | dose producing a significant increase in extracellular dopamine [4] | ED50 blood pressure (male Sprague-Dawley rats [5]) | acquisition of self-administration (rats showing clear evidence) (male Sprague-Dawley rats [6]; 0.03 mg/kg/injection i.v.) | i.v. dose supporting peak responding (male Sprague-Dawley rats [6]) | dose of peak (highest) responding in dose-effect testing (male Sprague-Dawley rats [6]) | active nose-poke responding over 10 days of extinction (male Sprague-Dawley rats [6]) | further results |
| --- | --- | --- | --- | --- | --- | --- | --- | --- | --- |
| CCC[C@H](C(=O)c1ccccc1)N1CCCC1 [R-α-PVP] | 10 mg/kg | 3 mg/kg | 3 mg/kg | 5.85 mg/kg | did not show evidence of acquisition | 0.3 mg/kg/inj | 0.3 mg/kg/injection | did not decrease significantly over days of extinction | times less potent than S-α-PVP at DAT (DAT [3]; [12]): 40 times; size of dopamine increase relative to 0.3 mg/kg S-α-PVP ([4]; 3 mg/kg i.v., nucleus accumbens): less than half; fold difference in potency between enantiomers from calculated ED50 values (male Sprague-Dawley rats [5]; blood pressure and heart rate, R- vs S-α-PVP): 20 – 40 fold; times less potent than racemic α-PVP on blood pressure (male Sprague-Dawley rats [5]; from significant doses): approximately 10 times; acquisition of self-administration (rats showing clear evidence) (male Sprague-Dawley rats [6]; 0.3 mg/kg/injection i.v.): Six of the 8; times less potent than S-α-PVP (self-administration dose-effect determinations) (male Sprague-Dawley rats [6]; abstract): at least 30 times; fold less potent than racemic α-PVP (self-administration dose-effect function) (male Sprague-Dawley rats [6]; rightward shift of inverted U-shaped function): around 30 fold; times less potent than S-α-PVP at NET (NET [7]): 20 times |
| CCC[C@@H](C(=O)c1ccccc1)N1CCCC1 [S-α-PVP] | 0.3 mg/kg | 0.1 mg/kg | 0.1 mg/kg | 0.29 mg/kg | All 10 | ≤ 0.003 mg/kg/inj | 0.003 mg/kg/injection | decreased over the 10 days of extinction | times more potent than cocaine in blocking uptake at DAT (DAT [3]; discussion): about 30 times; times more potent than the racemate at DAT (DAT [3]; [12]): about 2 times; times more potent than racemic on blood pressure (ED50) (male Sprague-Dawley rats [5]): approximately 2 times; times more potent than the racemate at NET (NET [7]): about 2 times |
| CCC[C@@H](C(=O)c1ccc2c(c1)OCO2)N1CCCC1 [S-MDPV] |  |  |  |  |  |  |  |  | times more potent than R-MDPV in blocking uptake at NET (NET [8]): 50–100 times; times more potent than the R-isomer in substituting for cocaine [9]: about 100 times; times more potent than the R-isomer in self-administration (rats): about 50 times; times more potent than R-MDPV in blocking uptake at DAT (DAT [10]): 50–100 times |
| CCCC(C(=O)c1ccccc1)N1CCCC1 (stereo not drawn) [R,S-α-PVP, α-pyrrolidinovalerophenone] |  | 0.3 mg/kg |  |  |  |  |  |  | change in extracellular levels of 5-HT [11]: no changes |
